The sample as a whole holds a higher share of hits than the screen did.
HUVEC prolif 384: human endothelial cell proliferation inhibition. HUVEC proliferation, CellTiter-Glo luminescence, 72 h; hits give low values. viability, % at 10 µM (by protocol). 86,000 compounds, 1.1% hits;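 active = viability at or below 30%; inactive = viability above 30%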;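 also: 100% = median luminescence of DMSO-only cell control wells on each plate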
bCat KO growth: beta-catenin-lacking colon tumor cell growth suppression; viability, % at 10 µM; 140,000 compounds, 1.5% hits; AID 818; HCT116 beta-catenin knockout viability, CellTiter-Glo, 60 h; hits give low values;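 active = viability at or under a set limit, the compound median less 4 SD, cut at about 6% in these data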;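 also: 0% = Hyamine 1622 control at 20 µM and 100% = untreated cell control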
Lung fibro prol: blocks proliferation of human lung fibroblasts; viability, % at 10 µM; AID 719; 85,000 compounds, 1.1% hits; LL 47 human lung fibroblast viability, ATP luminescence; hits give low values;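 active = viability at or below 50% in the single dose screen; inactive = viability above 50%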;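 also: compound exposure lasted 72 h before the ATP readout; 100% = median luminescence of untreated cell-only wells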
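Signal: luminescent ATP detection, CellTiter-Glo; assay system: LL 47 human lung fibroblasts; input: 1,150 cells/well; incubation: overnight cell rest, 72 h compound treatment at 37 °C; measure: % viability versus median cells-only luminescence; medium: IMEM growth medium with 15% fetal bovine serum; dosing: compound addition at 0.1% DMSO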
HCT116 PTEN-null: suppresses growth of cells with PTEN deletion; HCT116 PTEN-null viability, CellTiter-Glo, 60 h; hits give low values; viability, % at 10 µM; 140,000 compounds, 1.2% hits; AID 827;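 active = viability at or below a set limit, 4 SD under the median of all tested compounds, cut at about 3.7% in these data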;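 also: PTEN knockout HCT116 line with beta catenin targeted HCT116 as companion control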
H69AR growth 86K: growth inhibitors of human H69AR lung tumor cells; viability, % at 10 µM; AID 598; H69AR lung tumor viability, ATP luminescence, 72 h; hits give low values; 85,000 compounds, 6% hits;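 active = viability at or below 40%; inactive = viability above 40%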;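 also: multidrug resistant small cell line overexpressing MRP-1 efflux transporter; 100% = mean luminescence of untreated control wells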
An asterisk follows results filed as active.

How did COc1cc(C2Sc3ccccc3NC3=C2C(=O)OC3)cc(OC)c1OC (stereo not drawn) do in these assays?
HUVEC prolif 384: 72; bCat KO growth: 65; Lung fibro prol: 81; HCT116 PTEN-null: 49; H69AR growth 86K: 14*

Results for O=C(/C=C/c1ccc(Cl)cc1)c1cccnc1 ?
HUVEC prolif 384: 63; bCat KO growth: 0.5*; Lung fibro prol: 25*; HCT116 PTEN-null: 0.7*; H69AR growth 86K: 38*

What do the screens show for `OC(c1ccccc1)c1cccnc1` (stereo not drawn)?
bCat KO growth: 94; HCT116 PTEN-null: 90

Results for COc1ccc(C(c2sc3ncnn3c2O)N2CCN(c3ccccc3F)CC2)cc1OC (stereo not drawn) ?
HUVEC prolif 384: 37; bCat KO growth: 94; Lung fibro prol: 93; HCT116 PTEN-null: 90; H69AR growth 86K: 90

What do the screens show for `CC(=O)Nc1ccc(S(=O)(=O)N[C@@H](C)C(=O)OCc2ccc(Cl)cc2)cc1`?
bCat KO growth: 95; HCT116 PTEN-null: 97

How did CC(C(=O)Nc1cc([N+](=O)[O-])ccc1Cl)N1CCN(c2ccc(O)cc2)CC1 (stereo not drawn) do in these assays?
bCat KO growth: 85; HCT116 PTEN-null: 93

Results for COC(=O)COc1ccc(S(=O)(=O)N2CCc3ccccc3C2)cc1 ?
HUVEC prolif 384: 19*; bCat KO growth: 98; Lung fibro prol: 25*; HCT116 PTEN-null: 106; H69AR growth 86K: 109

What do the screens show for `CCOc1ccc2[nH]c3c(N4CCN(c5ccccn5)CC4)ncnc3c2c1`?
HUVEC prolif 384: 52; bCat KO growth: 60; Lung fibro prol: 85; HCT116 PTEN-null: 50

Results for COc1cccc(N(C(=O)c2ccco2)C(C(=O)NC2CCCC2)c2cccnc2)c1 (stereo not drawn) ?
HUVEC prolif 384: 95; bCat KO growth: 102; Lung fibro prol: 98; HCT116 PTEN-null: 101; H69AR growth 86K: 101

How did CC(C)n1nc(C(=O)Oc2cccc(Cl)c2Cl)c2ccccc2c1=O do in these assays?
bCat KO growth: 95; HCT116 PTEN-null: 99

Results for O=Cc1c(C(=O)O)n(CC(=O)O)c2ccccc12 ?
bCat KO growth: 99; HCT116 PTEN-null: 91

How did Cc1ccc(C(=O)N/C(=C/c2ccc(-c3cc(C(F)(F)F)ccc3Cl)o2)C(=O)NCc2cccnc2)cc1 do in these assays?
bCat KO growth: 63; HCT116 PTEN-null: 61

How did Brc1ccc2oc3c(N4CCOCC4)ncnc3c2c1 do in these assays?
HUVEC prolif 384: 73; bCat KO growth: 78; Lung fibro prol: 85; HCT116 PTEN-null: 75; H69AR growth 86K: 56

How did CC(C)(C)c1ccc(C(=O)NCCCN2CCN(CCCNC(=O)c3ccc(C(C)(C)C)cc3)CC2)cc1 do in these assays?
bCat KO growth: 1.3*; HCT116 PTEN-null: 1.8*

Results for O=C(NCC1CCCO1)NC1(C(F)(F)F)Oc2ccccc2O1 (stereo not drawn) ?
HUVEC prolif 384: 71; bCat KO growth: 70; Lung fibro prol: 78; HCT116 PTEN-null: 68; H69AR growth 86K: 21*

How did CC(=O)Nc1cccc(C(=O)/C=C/c2ccc(N(C)C)cc2)c1 do in these assays?
bCat KO growth: 56; HCT116 PTEN-null: 58

How did CC(C)CCNC(=O)C(c1ccncc1)N(Cc1cccs1)C(=O)Cn1nnc(-c2ccc(F)cc2)n1 (stereo not drawn) do in these assays?
HUVEC prolif 384: 88; bCat KO growth: 67; Lung fibro prol: 75; HCT116 PTEN-null: 64; H69AR growth 86K: 40*

Results for O=C(CC1NCCNC1=O)Nc1ccc2c(c1)OCO2 (stereo not drawn) ?
HUVEC prolif 384: 98; bCat KO growth: 95; Lung fibro prol: 108; HCT116 PTEN-null: 96; H69AR growth 86K: 96

What do the screens show for `O=C(Nc1ccc2oc(-c3ccccc3Cl)nc2c1)c1ncn[nH]1`?
HUVEC prolif 384: 92; bCat KO growth: 88; Lung fibro prol: 90; HCT116 PTEN-null: 99; H69AR growth 86K: 96

How did O=C(CSc1nnc(COc2ccc(F)cc2)o1)N1c2ccccc2CCc2ccccc21 do in these assays?
HUVEC prolif 384: 109; bCat KO growth: 51; Lung fibro prol: 84; HCT116 PTEN-null: 46; H69AR growth 86K: 1.9*

What do the screens show for `Cc1c(Cl)cccc1NC(=O)CCC(=O)NNC(=O)c1ccccc1`?
bCat KO growth: 92; HCT116 PTEN-null: 86

What do the screens show for `CCN(CC)c1ccc(NC(=O)c2ccccc2F)cc1`?
HUVEC prolif 384: 47; bCat KO growth: 33; Lung fibro prol: 71; HCT116 PTEN-null: 31; H69AR growth 86K: 26*

Results for Cc1ccc(/C(C#N)=C\c2ccc(N3CCOCC3)o2)cc1 ?
bCat KO growth: 54; HCT116 PTEN-null: 69

Results for O=C(Nc1cccc(S(=O)(=O)N2CCCCC2)c1)c1ccc2ccccc2n1 ?
bCat KO growth: 67; HCT116 PTEN-null: 69

How did O=C(c1ccc(Cl)c(S(=O)(=O)NCc2ccccc2)c1)N1CCN(c2ccccn2)CC1 do in these assays?
HUVEC prolif 384: 74; bCat KO growth: 48; Lung fibro prol: 94; H69AR growth 86K: 21*

How did COC(=O)c1nnn(-c2nonc2N)c1CN1CCc2ccccc21 do in these assays?
HUVEC prolif 384: 64; bCat KO growth: 92; Lung fibro prol: 100; HCT116 PTEN-null: 88; H69AR growth 86K: 28*

What do the screens show for `CCOc1ccc(C(=O)Nc2cc(-c3nc4ccccc4[nH]3)ccc2Cl)cc1[N+](=O)[O-]`?
bCat KO growth: 1.2*; HCT116 PTEN-null: 1.2*

How did O=C(N/N=C/c1c[nH]c2ccccc12)c1cccc([N+](=O)[O-])c1 do in these assays?
bCat KO growth: 89; HCT116 PTEN-null: 79

Results for COC(=O)CSc1nc2cc(C)ccc2cc1C#N ?
HUVEC prolif 384: 81; bCat KO growth: 85; HCT116 PTEN-null: 81; H69AR growth 86K: 78

What do the screens show for `CC(C)CCn1c(SCC(N)=O)nc2c1c(=O)n(C)c(=O)n2C`?
HUVEC prolif 384: 100; bCat KO growth: 92; Lung fibro prol: 93; HCT116 PTEN-null: 93; H69AR growth 86K: 39*

How did CCOC(=O)Cn1c(=O)c2c(nc(N3CCCCC3)n2Cc2ccccc2)n(C)c1=O do in these assays?
HUVEC prolif 384: 102; bCat KO growth: 79; Lung fibro prol: 96; HCT116 PTEN-null: 79; H69AR growth 86K: 24*

What do the screens show for `Cc1cc(NS(=O)(=O)c2ccccc2)c(C)c(Cl)c1O`?
HUVEC prolif 384: 82; bCat KO growth: 2.3*; Lung fibro prol: 82; HCT116 PTEN-null: 2.2*; H69AR growth 86K: 80

Results for COc1ccc(/C=C2\CCCC3C2=NN(C(=O)c2ccco2)C3c2ccc(OC)c(OC)c2)cc1OC (stereo not drawn) ?
bCat KO growth: 5.6*; HCT116 PTEN-null: 2.5*

How did S=C(Nc1ccccn1)c1ccccn1 do in these assays?
HUVEC prolif 384: 84; bCat KO growth: 1.9*; Lung fibro prol: 84; HCT116 PTEN-null: 1.8*; H69AR growth 86K: 1.3*

Results for Nc1c(S(=O)(=O)c2ccccc2)c2nc3ccccc3nc2n1/N=C/c1cccc(O)c1 ?
HUVEC prolif 384: 6.9*; bCat KO growth: 9; Lung fibro prol: 100; HCT116 PTEN-null: 3.6*; H69AR growth 86K: 1.4*
